Our source for the IC50, Activity and inhibition values is ChEMBL document CHEMBL2062507, “Myxobacteria versus sponge-derived alkaloids: the bengamide family identified as potent immune modulating agents by scrutiny of LC-MS/ELSD libraries” (Bioorg Med Chem, 2012).

Active and inactive are the calls of the source. The rule behind the calls is not given here.

The nature of test [1]: Inhibition of LPS-stimulated NFkappaB activation transfected in mouse RAW264.7 cells after 18 hrs by luciferase reporter gene assay. Particulars: RAW264.7, 18 h.
Test [2] has as its system RAW264.7. As to the kind of experiment: Cytotoxicity against mouse RAW264.7 cells after 18 hrs by MTT assay. In kind it is cell-based. Particulars: RAW264.7, 18 h. (In general: Formazan colour is commonly taken as a measure of viable cells.)
Another test has as its system HCT-116. As to the kind of experiment: Cytotoxicity against human HCT116 cells after 48 hrs by SRB assay. The test is classed as functional, cell-based. Particulars: HCT-116, 48 h.
For test [3], the system named is RAW264.7. As to the kind of experiment: Antiinflammatory activity in mouse RAW264.7 cells assessed as inhibition of LPS-stimulated TNFalpha expression up to 10 uM by quantitative RT-PCR analysis. In kind it is functional, cell-based. Put shortly: (§1)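 LPS (100 ng/mL)-stimulated RAW264.7 cells co-treated with compound at 0.01–10 μM. Total RNA (0.5 μg) DNase I-treated, reverse transcribed, cDNAs pooled per condition, SYBR Green real-time PCR array. mRNA normalised to GAPDH. Three independent experiments, one-way ANOVA, p<0.05 taken as significant.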

The test system of test [4] is RAW264.7. As to the kind of experiment: Antiinflammatory activity in mouse RAW264.7 cells assessed as inhibition of LPS-stimulated iNOS expression up to 10 uM by quantitative RT-PCR analysis. In kind it is functional, cell-based. Put shortly:
as §1

For test [5], the system named is RAW264.7. As to the kind of experiment: Antiinflammatory activity in mouse RAW264.7 cells assessed as inhibition of LPS-stimulated nitric oxide production up to 10 uM after 30 mins by Greiss method. The test is classed as functional, cell-based. A digest of the protocol:
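RAW264.7 cells grown 24 h in RPMI1640 in 96-well plates, then given fresh medium with compound and E. coli 055:B5 LPS. Supernatant mixed with Griess reagent (sulfanilamide, N-1-naphthylethylenediamine, H3PO4) for 30 min at room temperature in the dark. Absorbance read at 530 nm and converted to nitrite using a sodium nitrite standard curve.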

The subject of test [6] is RAW264.7. As to the kind of experiment: Antiinflammatory activity in mouse RAW264.7 cells assessed as inhibition of LPS-stimulated MCP1 expression up to 10 uM by quantitative RT-PCR analysis. In kind it is functional, cell-based. Put shortly: as §1
Test [7] relates to RAW264.7. As to the kind of experiment: Inhibition of LPS-stimulated NFkappaB activation transfected in mouse RAW264.7 cells at 0.01 to 10 uM after 4 hrs by measuring IKappaBalpha phosphorylation by Western blot analysis. The test is classed as cell-based. Put shortly:
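RAW264.7 cells grown near confluent in 6-well plates and given increasing compound concentrations with LPS for 4 h at 37 °C. Lysed in SDS loading buffer, run on 4–15% SDS-PAGE gels and blotted. Probed with anti-phospho-IκB and anti-IκB (1:1000), then HRP secondary. Detected by chemiluminescence on film, β-actin as loading control.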
A general note: Immunoblotting shows a protein as a band on a membrane.

The subject of test [8] is RAW264.7. As to the kind of experiment: Antiinflammatory activity in mouse RAW264.7 cells assessed as inhibition of LPS-stimulated IL-6 expression up to 10 uM by quantitative RT-PCR analysis. In kind it is functional, cell-based. A digest of the protocol:
as §1

Regarding `CO[C@@H](C(=O)N[C@H]1CC[C@@H](OC(=O)C2CCCCC2)CN(C)C1=O)[C@H](O)[C@@H](O)[C@H](O)/C=C/C(C)(C)C`, the IC50 – broadly, the concentration that inhibits the measured activity by half – in test [1] was 500 nM; with RAW264.7 [2] it was above 50000 nM; in the test on HCT-116, 40 nM.

In the case of `CCC(C)/C=C/[C@@H](O)[C@H](O)[C@@H](O)[C@@H](OC)C(=O)N[C@H]1CCCCNC1=O` (mixture of isomers), the IC50 in test [1] was 2000 nM; in the test on RAW264.7 [2], above 50000 nM; in the test on HCT-116, 1100 nM.

With `CCC(C)/C=C/[C@@H](O)[C@H](O)[C@@H](O)[C@@H](OC)C(=O)N[C@H]1CCCCN(C)C1=O` (mixture of isomers), the values for the IC50 (in [1]; in the test with RAW264.7 [2]; in the test with HCT-116) were 2000 nM, above 50000 nM and 1500 nM, respectively.

`CCCCCCCCCCCCCC(=O)O[C@H]1CC[C@H](NC(=O)[C@H](OC)[C@H](O)[C@@H](O)[C@H](O)/C=C/C(C)C)C(=O)NC1` [BENGAMIDE A]: the half-inhibitory concentration (IC50) in [1] was 75 nM; in the test with RAW264.7 [2] it was above 50000 nM; with HCT-116, 18 nM; with RAW264.7 [3], 500 nM; with RAW264.7 [6], 500 nM; in the test with RAW264.7 [8], 1000 nM. Also, the Activity entry in the test with RAW264.7 [3], in the test on RAW264.7 [6] and in the test on RAW264.7 [8] was “Dose-dependent effect” in each case. Also, the outcome in the test on RAW264.7 [4] and with RAW264.7 [5] was inactive. For the same compound, the inhibition entry in the test with RAW264.7 [7] is “Active”.

Regarding `CCCCCCCCCCCCCC(=O)O[C@H]1CC[C@H](NC(=O)[C@H](OC)[C@H](O)[C@@H](O)[C@H](O)/C=C/C(C)C)C(=O)N(C)C1` [BENGAMIDE B], the IC50 was 85 nM in test [1]; above 50000 nM in the test with RAW264.7 [2]; 2 nM in the test on HCT-116; 500 nM in the test with RAW264.7 [3]; 500 nM with RAW264.7 [6]; 500 nM in the test on RAW264.7 [8]. The Activity entry in the test with RAW264.7 [3], in the test with RAW264.7 [6] and in the test with RAW264.7 [8] was “Dose-dependent effect” throughout. Also, the outcome in the test with RAW264.7 [4] and in the test with RAW264.7 [5] was inactive. Also, the inhibition result with RAW264.7 [7] was “Active”.

For the compound `CO[C@@H](C(=O)N[C@H]1CCCCNC1=O)[C@H](O)[C@@H](O)[C@H](O)/C=C/C(C)C` [BENGAMIDE E], the IC50 is 7500 nM in test [1], above 50000 nM with RAW264.7 [2] and 60 nM in the test on HCT-116. For the same compound, in the test on RAW264.7 [7], the inhibition entry is “Active”.

As for `CCCCCCCCCCCCCC(=O)O[C@H](/C=C/C(C)C)[C@H](O)[C@@H](O)[C@@H](OC)C(=O)N[C@H]1CCCCNC1=O` [BENGAMIDE P], the midpoint of inhibition with HCT-116, the IC50, lay at 730 nM.

For the compound `CC1=C(O)C(=O)C=C2C1=CC=C1[C@@]2(C)CC[C@@]2(C)[C@@H]3C[C@](C)(C(=O)O)CC[C@]3(C)CC[C@]12C` [CELASTROL], the IC50 in test [1] was 200 nM; in the test on RAW264.7 [2] it was above 50000 nM.
